Laboratory results as given in ChEMBL document CHEMBL4513216, “Probing the Open Global Health Chemical Diversity Library for Multistage-Active Starting Points for Next-Generation Antimalarials” (ACS Infect Dis, 2020).

Assay: Toxicity liver stage against HepG2, at 10uM
Assay type: cell-based
Parameters: test concentration 10 uM, cell line HepG2-A16-CD81EGFP
Conditions: human, HepG2-A16-CD81EGFP cells; read-out: INHIBITION
Outline: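 Uninfected HepG2-A16-CD81EGFP cells, 3 × 10^3 per well, 1536-well, plated on prespotted compound at 10 μM final, parasite-free screening media added to match infected plates; puromycin 10 μM positive, DMSO 0.5% negative; run in parallel with 48 h PbLuc assay at 37 °C, 5% CO2; viability by CellTiter-Glo luminescence, normalized to controls.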

Row | SMILES | cytotoxicity at 10 µM
1 | CCOC(=O)N1CC(=O)N(Cc2ccc(OC)cc2)CC(O)C1 (stereo unspecified) | -2.67%
2 | COCCN1C(=O)c2ccc(C(=O)NCCc3c[nH]cn3)cc2C1=O | -7.13%
3 | Cc1ccc(S(=O)(=O)c2ncccc2CN2CCN(C)CC2)cc1 | -51.3%
4 | Cc1ccc(S(=O)(=O)c2ncccc2CN2CCN(CCO)CC2)cc1 | -49.1%
5 | Cc1cc(=O)[nH]c(-n2nc(C3CC3)cc2N)n1 | -4.84%
6 | O=C(NCc1ccc(F)cc1)NCC(O)(c1ccco1)C1CC1 (stereo unspecified) | -115%
7 | Cc1cc(=O)n(CCNS(=O)(=O)c2cccc(C(F)(F)F)c2)cn1 | -6.98%
8 | CS(=O)(=O)N1CCCC1CS(=O)(=O)c1ccccc1 (stereo unspecified) | 1.01%
9 | Cc1nc(CN2CCc3nc(N4CCCC4)nc(NC(C)C)c3C2)cs1 | 2.72%
10 | CC(C)N1CCc2ncn(C)c2C1C(=O)NCCN1CCCC1 (stereo unspecified) | -0.511%
11 | Cc1cnc(N2CCc3c(CN(C)Cc4ccco4)cncc3C2)nc1 | 4.15%
12 | c1cc(CN2CC[C@H]3C[C@H](c4nc(C5CC5)cs4)O[C@@H]3C2)ccn1 | 8.81%
13 | CCCN1Cc2cc(Br)ccc2OCC1=O | 3.72%
14 | CC(C)CNC(=O)c1c(-n2cnnn2)sc2c1CCCC2 | 10.8%
15 | Nc1ncccc1C(=O)NCc1cccc(Br)c1 | 42.6%
16 | COCCNC(=O)c1sc(Nc2ccc(Cl)cn2)nc1C | 32.4%
17 | COc1cccc(N2CCN(CC(O)c3cc(C)ccc3C)CC2)c1 (stereo unspecified) | 4.91%
18 | Cc1cc(NC(=O)C(C)Cn2cc(Br)cn2)no1 (stereo unspecified) | -2.04%
19 | C=C/C=c1\c(=C/C)oc2c(NCc3ccccc3)nc(C)nc12 | 24.8%
20 | O=C(CCn1ncc2c(Cl)cccc21)NCC1CC1 | 10.6%
21 | Cc1cccc(OCc2ccc(C(=O)N3N=CCC3(O)C(F)(F)F)o2)c1 (stereo unspecified) | 25.2%
22 | CCn1cc(-c2cc(C(F)(F)F)nc(NC3CCCC3)n2)c(C)n1 | 2.33%
23 | Clc1cccc(-n2cnnn2)c1N1CCCCC1 | 17.4%

Row | SMILES | cytotoxicity at 10 µM
24 | c1ccc(CCN2CCCC2c2cccc(Nc3nccs3)n2)cc1 (stereo unspecified) | 8.91%
25 | CCOc1ccc([C@@H]2N[C@H](c3nccs3)Cc3ccsc32)cc1OC | 38%
26 | CCCS(=O)(=O)N1CCC(n2nc(-c3cc(C)oc3C)ccc2=O)CC1 | 14.6%
27 | CNc1nc(C2CCN(C(=O)CC3CCCC3)C2)nc2c1CN(C)CC2 (stereo unspecified) | -40.4%
28 | CNc1nc(C2CCCN2C(C)=O)nc2c1CN(C1CCCC1)CC2 (stereo unspecified) | -9.44%
29 | Cc1cc(CNC(=O)c2cc(NC(=O)C(C)C)ccc2Cl)no1 | 13.6%
30 | O=C(NC(c1ccc(Cl)cc1)C(F)(F)F)c1nc(=O)[nH][nH]1 (stereo unspecified) | 11.5%
31 | Cc1cccc(C)c1OCCCN1CCN(CC2CCCO2)CC1 (stereo unspecified) | 9.09%
32 | CCC(O)CN1CCN(C(=O)CCSC)CC1 (stereo unspecified) | -3.5%
33 | COc1ccccc1CCN(C)C(C)c1nc(-c2cccnc2)no1 (stereo unspecified) | -2.04%
34 | Cc1ccccc1Cc1nc(CSc2nnc(N)n2C2CC2)no1 | 18%
35 | O=C(NCc1cccnc1OCC(F)(F)F)N1CCOCC1 | -43.4%
36 | Cc1cc(NC(=O)NCc2ccc(S(=O)(=O)N3CCCC3)s2)no1 | -2.24%
37 | CN(C)c1nc(N)nc(CN2CCC(c3ccccc3)CC2)n1 | 7.36%
38 | CCc1nnc(C2Cc3ccccc3CN2Cc2cc(C)on2)o1 (stereo unspecified) | -7.77%
39 | Cc1c(NCc2cccc(C#N)c2)cccc1S(=O)(=O)NC1CC1 | 42.5%
40 | OCCOc1ccc(NCc2cccc3[nH]ccc23)cn1 | 0.205%
41 | CC(=O)N(Cc1ncc(C)o1)C1CCN(Cc2ccc(F)c(F)c2)C1 (stereo unspecified) | 13.4%
42 | COc1ccc(NC(=O)CCC(C)C)c(N2CCN(C(C)=O)CC2)n1 | 8.43%
43 | Cc1ncccc1C(=O)NCc1ccccc1CN(C)Cc1ccco1 | 8.35%
44 | CCOc1cc(CN(C)Cc2ccccc2)ccc1OC(F)F | -14.7%
45 | Cc1ccc(CC(=O)N2CCOCC2c2c(C)n[nH]c2C)cc1 (stereo unspecified) | 5.12%
46 | Cn1c(CCNc2nccnc2C#N)nc2ccc(F)cc21 | -6.92%

Row | SMILES | cytotoxicity at 10 µM
47 | Cn1c2ncccc2c(=O)n1CC(=O)NCCC1=CCCCC1 | 19%
48 | CCC(C)(COc1ncccc1Cl)NCC(=O)NC1CCCCC1 (stereo unspecified) | 0.651%
49 | CC(NCC(N)=O)c1c(F)cccc1Cl (stereo unspecified) | -0.725%
50 | O=C(NCCCc1nc(=O)[nH][nH]1)c1ccc(Cl)cn1 | -47.6%
51 | Cc1n[nH]c(C)c1CNC(=O)N(Cc1ccccc1)CC(C)(C)O | 1.72%
52 | CN1CCN(c2ccc(CO)cc2F)CC1 | -42%
53 | COc1ccc(CNc2c(C)nn(C(C)C)c2C)cc1 | -37.1%
54 | CC(C)(C)c1ccc(C2(C(=O)NCCS(N)(=O)=O)CC2)cc1 | 0.515%
55 | CCO[C@H]1CC[C@H]2[C@H]1OCCN2C(=O)c1nn(C)c2ccccc12 | 7.28%
56 | Cc1cc(C(=O)N2CCc3nc(N4CCCC4)nc(C)c3CC2)c(C)o1 | -108%
57 | Cc1nc2c(c(NC3CC3)n1)CCN(C(=O)C1(C#N)CC1)CC2 | -104%
58 | CN1CCCN(c2nccc(-c3c[nH]nc3C3CCCCC3)n2)CC1 | 0.746%
59 | CCNC(=O)[C@@H]1C[C@H](NC(=O)c2ccc(C)s2)CN1Cc1ccc(C)o1 | -5.39%
60 | Cc1ccc(-c2ccnc(N3CCC4(CC3)CNC(=O)C4)n2)c(C)n1 | -5.3%
61 | COCCN(Cc1ccc(C)cc1)CC1CCOC1 (stereo unspecified) | -9.06%
62 | COc1ncc(-c2nccn2C(C)CCn2cccn2)cn1 (stereo unspecified) | 0.728%
63 | CCC(C)Oc1ccc(CNCCc2c[nH]cn2)cc1Cl (stereo unspecified) | 1.09%
64 | CCc1cnc(N)nc1NCCC(=O)NC1CCCCC1 | -42.1%
65 | O=C(N1CCOCC1)N1CCc2[nH]nc(COc3cccc(Cl)c3)c2C1 | -42.2%
66 | Cc1nc2ccc(CN3CC4(CCOC4)CCC3=O)cc2[nH]1 (stereo unspecified) | 11.7%
67 | CC(C)(C)c1nc(CN2CCc3onc(-c4cccc(F)c4)c3C2)no1 | 6.2%
68 | COc1ccc(OC2CCN(C(=O)C3CCCN(C)C3)CC2)cc1 (stereo unspecified) | -59.6%
69 | Cc1ccc2nc(CN3CCC(O)(CN4CCCC4)CC3)cc(O)c2c1 | -51.9%

Row | SMILES | cytotoxicity at 10 µM
70 | Cc1ncnc(NCC(C)N(C)c2ccccc2)c1C (stereo unspecified) | 60.3%
71 | CC1=CC(C)(C)N(CN2C(=O)c3ccccc3C2=O)c2ccc(C)cc21 | -3.49%
72 | CS(=O)(=O)c1ccc(CN2CCCC3(C2)C(=O)Nc2ccccc23)cc1 (stereo unspecified) | -1.3%
73 | Cc1sc2nc(CCN)nc(N3CCN(S(C)(=O)=O)CC3)c2c1C | -32%
74 | Cc1nc(-c2cc(Cl)cc3c2OC(CN)C3)c[nH]1 (stereo unspecified) | -1.11%
75 | CC(c1cccnc1)N(C)Cc1cc(O)c2cc(F)ccc2n1 (stereo unspecified) | 10.8%
76 | CC(C)C1CN(c2cccc(C#N)n2)CCCN1Cc1ccc(F)cc1 (stereo unspecified) | 10%
77 | CN(Cc1cc(C2CC2)[nH]n1)C(=O)C(c1cccnc1)N1CCCC1 (stereo unspecified) | -48.1%
78 | O=C(NCC1CCCO1)c1coc(Cn2cnc3ccccc32)n1 (stereo unspecified) | -3.67%
79 | CN(Cc1n[nH]c2c1CCC2)C(=O)c1cccc(CCC(C)(C)O)c1 | 3.01%
80 | O=C1CC2(CCN(CC3CC3)CC2)CN1Cc1cc(F)cc(F)c1 | 2.34%
81 | Cc1ccccc1-n1cc(C2=CCN(CCn3cc[nH]c3=O)CC2)cn1 | 16.5%
82 | O=C1CC(c2ccc(CO)o2)c2cnn(Cc3ccco3)c2N1 (stereo unspecified) | 2.77%
83 | CC(Cc1cncs1)Nc1ncnc2cccc(F)c12 (stereo unspecified) | 17.5%
84 | Cc1nc[nH]c1CN1CCOC(c2ccc(Cl)c(Cl)c2)C1 (stereo unspecified) | 0.833%
85 | Cc1ccc(-c2c(C(=O)NC3CCN(C)CC3)csc2C)cc1 | -130%
86 | CCc1ccc(C(=O)N2CCN(Cc3ccc(F)cc3)CC2)s1 | 13.4%
87 | O=C(Cc1ccccc1F)NCCN1CCOCC1 | -46.1%
88 | Cc1ccccc1N1CCN(c2cc(N(C)C)ncn2)C(C)C1 (stereo unspecified) | 19.7%
89 | O=C1CC(c2ccccc2F)c2c(n(C3CCCC3)[nH]c2=O)N1 (stereo unspecified) | -5.07%
90 | O=C1CC(c2ccccc2)c2cnn(C3CCCC3)c2N1 (stereo unspecified) | 1.5%
91 | O=C(O)CCc1cc2n(n1)CCCN(C(=O)c1cc3ccccc3s1)C2 | 0.45%
92 | COc1ccc2cc(C3CN(C(=O)C4CCOCC4)CCO3)ccc2c1 (stereo unspecified) | -8.68%

Row | SMILES | cytotoxicity at 10 µM
93 | CC(O)CN1CCN(C(=O)c2cc3ccccc3n2C)CC1 (stereo unspecified) | 2.99%
94 | O=C1NCCN1C1CCN(CCOc2cccc3ccccc23)CC1 | -5.72%
95 | Cc1nn(CC(C)C)c(N(C)C)c1CNCc1cc2ccccc2[nH]1 | -2.77%
96 | COc1cccc(-n2nnc(C(=O)N3CCN(C)CC3C)c2C)c1 (stereo unspecified) | -4.05%
97 | CCNCc1ccc(OCc2ccc3c(c2)OCCO3)cc1 | 2.44%
98 | Cc1ccc(CN2Cc3ccccc3OC3(CCC(CO)CC3)C2)s1 (stereo unspecified) | -3.11%
99 | Cc1cc(C(=O)N2CCn3cc(CN4CCOCC4)nc3C2)no1 | -75.7%
100 | Cc1ccc(S(=O)(=O)N2CCc3nc(C4CCNCC4)ncc3C2)cc1 | -3.24%
101 | O=C(NCc1ccco1)[C@@H]1CCO[C@@H]2CCN(CC3CC3)C[C@@H]21 | -78.7%
102 | Cn1cc(N2CCC3(CCCN(Cc4ccc(F)cc4)C3)C2=O)cn1 (stereo unspecified) | -73.4%
103 | CO[C@@H]1CC[C@H]2[C@H]1OCCN2C(=O)c1ccc(C)nc1 | -143%
104 | FC1(F)CCN(Cc2cccnc2)CC12CCN(c1ccccn1)C2 (stereo unspecified) | 23%
105 | O=C(c1cc[nH]n1)N1CCc2onc(COc3cccnc3)c2C1 | -70.3%
106 | O=C(CCC1CCCC1)NCCn1nc(C2CCNC2)c2nccnc21 (stereo unspecified) | 6.28%
107 | c1cc(COC[C@@H]2CCC[C@@]23CNCCO3)ccn1 | 1.26%
108 | Cc1ccc(CN2CCC3(CC2)CN(c2ccccc2)C(=O)CO3)o1 | -116%
109 | c1ccc(N2CCCC3(COCCN(c4nccs4)C3)C2)nc1 (stereo unspecified) | -8.89%
110 | CC(C)CN1CCC2(COCc3cnc(-c4ccccc4)nc32)C1 (stereo unspecified) | -103%
111 | CCN(CC)c1ccc(C2c3c(n[nH]c3C)N=C3COC(=O)C32)cc1 (stereo unspecified) | 4.33%
